Screens (PubChem BioAssay)
Hck Nef HTS: inhibitors of Nef-activated human Hck kinase, primary screen, biochemical, Z-Lyte FRET, 384-well, Hck-YEEI | Tyrosine-protein kinase HCK (Homo sapiens), P08631 | AID 463187, 2010 | Recombinant Hck-YEEI plus Nef, Z-Lyte FRET kinase assay | actives 0.68% (n = 220,000) | inhibition, % at 20 µM;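 active = Hck-Nef kinase inhibition above about 50%, limit read from the data; inactive = inhibition below that limit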;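 also: 0% = DMSO with Hck plus Nef and 100% = Hck alone without Nef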
Runt-SMMHC FRET: inhibitors of RUNX1 Runt–CBFb-SMMHC binding, primary screen, biochemical, FRET, Cerulean-Runt, Venus-CBFb-SMMHC, uHTS; Runt-related transcription factor 1 (Homo sapiens) + Core-binding factor subunit beta …; Cerulean-Runt/Venus-CBFb-SMMHC FRET ratio 530/480, 1 h; inhibition, % at 20 µM; actives 0.74% (n = 220,000);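 active = mean inhibition across duplicate retests at 20 µM reaching about 50%, limit read from the data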;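 also: 0% = DMSO wells and 100% = wells with excess untagged CBFb-SMMHC; inhibitors lower the FRET ratio by blocking Runt binding to CBFb-SMMHC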
Target sequence (Q01196 whole entry, looked up): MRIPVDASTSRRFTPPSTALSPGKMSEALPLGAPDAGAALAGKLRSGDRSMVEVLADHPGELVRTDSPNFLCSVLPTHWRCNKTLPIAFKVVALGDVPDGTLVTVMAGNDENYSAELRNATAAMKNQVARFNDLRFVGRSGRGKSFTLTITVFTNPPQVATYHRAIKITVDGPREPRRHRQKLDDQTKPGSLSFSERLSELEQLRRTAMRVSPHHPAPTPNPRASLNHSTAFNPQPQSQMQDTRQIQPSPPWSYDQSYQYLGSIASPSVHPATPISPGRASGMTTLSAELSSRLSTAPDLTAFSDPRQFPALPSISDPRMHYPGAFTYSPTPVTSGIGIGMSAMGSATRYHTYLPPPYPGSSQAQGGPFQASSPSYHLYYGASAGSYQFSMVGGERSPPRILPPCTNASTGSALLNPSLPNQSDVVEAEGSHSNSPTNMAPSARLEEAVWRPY
Target sequence (Q13951 whole entry, looked up): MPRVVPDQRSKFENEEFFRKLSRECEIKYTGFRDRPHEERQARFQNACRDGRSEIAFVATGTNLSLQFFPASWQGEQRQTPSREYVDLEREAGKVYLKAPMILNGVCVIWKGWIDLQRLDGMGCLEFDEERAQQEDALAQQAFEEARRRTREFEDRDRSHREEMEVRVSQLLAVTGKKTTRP
Runt-CBFb FRET: inhibitors of RUNX1 Runt–CBFb binding, primary screen, biochemical, FRET, Cerulean-Runt, Venus-CBFb, uHTS | Cerulean-Runt/Venus-CBFb FRET ratio 530/480, 1 h | inhibition, % at 20 µM | actives 0.46% (n = 220,000) | AID 1496, 2009;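 active = inhibition over about 50% at 20 µM in the single-dose screen, limit read from the data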;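 also: 0% = DMSO wells and 100% = excess unlabeled CBFb competitor control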
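test system = Cerulean-tagged RUNX1 Runt domain (FRET donor) fusion protein | reagent = Venus-CBFb binding partner, 100 nM | incubation = protein complex preformed 1 h, compound exposure 1 h, room temperature, dark | detection = FRET fluorescence | read-out basis = loss of energy transfer signal | controls = 5 µM unlabeled CBFb as full-inhibition high control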
RanGTP-Impb inh: inhibitors of RanGTP-importin-beta interaction, primary screen, biochemical, FRET, CFP-Ran, YFP-importin-beta, homogeneous | cell-free CFP-Ran/YFP-importin-beta FRET ratio | Ran GTPase (GTP-bound) - importin-beta complex | inhibition, % (concentration not given with the values) | actives 1.1% (n = 300,000) | AID 2216, 2009;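 active = more than half of the replicate wells show a fall in the fluorescence ratio signal beyond about 16%, limit read from the data, passing the limit was not always enough; inconclusive = exactly half of the replicate wells pass the set limit; inactive = fewer than half of replicates pass the limit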;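 also: 0% = DMSO wells and 100% = Ran loaded with GDP instead of GTP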
CaV13 ICDI inh: Primary screen for inhibitors of IQ motif and Ca2+-dependent inactivation inhibitor domain binding in CACNA1D, Förster resonance energy transfer in living cells, … | actives 0.098% (n = 340,000) | inhibition, % at 12.3 µM | HEK cells, CFP/YFP FRET ICDI-IQ, plate reader, 10 min; percent FRET-ratio fall versus neutral wells;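 active = mean replicate inhibition of at least 30% and at least 1% of replicates passing that level; inconclusive = only one of the two criteria is met; inactive = neither criterion is met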;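 also: 0% = median of the neutral control wells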
* hit, by the source's call; ? = inconclusive; · = no result given. Hits are enriched below; roughly 1.5% of the tested compounds scored in any of these assays.

SMILES | Hck Nef HTS | Runt-SMMHC FRET | Runt-CBFb FRET | RanGTP-Impb inh | CaV13 ICDI inh
COc1cccc(-c2cc(C(F)(F)F)c(C#N)c(=O)[nH]2)c1 | 42 | 16 | 5 | -3 | -2
CCOC(=O)C(NC(=O)CC)(Nc1sc2c(c1C(=O)OC)CCN(C)C2)C(F)(F)F (centres undefined) | 0 | 32 | 8 | 38* | -4
CC1=CC(c2ccc(Cl)cc2)n2nc(NC(=O)CCC(=O)O)nc2N1 (centres undefined) | 21 | 54* | 29 | 1 | -5
Cc1ccc(N2CCCC2=O)cc1S(=O)(=O)N1CCOCC1 | · | · | · | 0 | -5
CCCCn1c(N)c(N2CCOCC2)c(=O)n(CC(=O)NC(C)c2ccccc2)c1=O (centres undefined) | 16 | 2 | 2 | 27* | 0
O=C(NNc1c2ccccc2nc2ccccc12)c1ccccc1Cl | · | · | · | 27* | -3
COc1cc2c3nnc(-c4ccccc4)c-3cn(Cc3ccc(F)cc3)c2cc1OC | 7 | 40 | 13 | 35* | 12
COC(=O)c1noc(C)c1-c1ccnn1C(=O)c1ccc(C)cc1 | -152 | -6 | -1 | 12* | -2
O=C(/C=C/c1cc[n+](CC(=O)c2ccc3cccc4c3c2CC4)cc1)c1ccc2cccc3c2c1CC3 | 69* | 15 | 4 | 1 | ·
COC(=O)c1ccc(C2C(C#N)=C(C)NC3=C2C(=O)CC(C)(C)C3)cc1 (centres undefined) | 12 | 81* | 27 | 5 | -7
COc1cccc(C(=O)Nc2cccc(NC(=O)c3cccs3)c2)c1 | · | · | · | 2 | -2
CC(C)CN(C(=O)CSc1nc2ccccc2c(=O)n1C)C1CCS(=O)(=O)C1 (centres undefined) | · | · | · | · | -2
COc1cc2c(cc1OC)CN(CC(O)c1ccccc1)CC2 (centres undefined) | · | · | · | 27* | -3
CCCCCn1c(S(=O)(=O)O)nc2ccccc21 | 0 | 0 | -2 | 2 | -5
CCOC(=O)c1cc2c(ccn2C)n1CC(=O)N1CCC(Cc2ccccc2)CC1 | -6 | -13 | 36 | -1 | ·
CC(C(=O)O)N1C(=O)/C(=C/C=C/c2ccco2)SC1=S (centres undefined) | 69* | 4 | · | -12 | -5
COc1ccc(C2=C/C(=C/c3cccnc3)C(=O)O2)cc1OC | -2 | -60 | -16 | -15 | -6
CC1CCCCC1NS(=O)(=O)c1ccc2c(c1)CC(=O)N2C (centres undefined) | · | · | · | 0 | -15
COc1ccc(CNC(=O)c2cc3c(=O)n4cccc(C)c4nc3n(CC3CCCO3)c2=N)cc1 (centres undefined) | · | · | · | 77* | -2
CC(C)CNc1ncnc2[nH]ncc12 | · | · | · | · | -9
O=c1c2c3c(sc2n(CCN2CCOCC2)c(=O)n1C1CCCCC1)CCCCC3 | · | · | · | · | -1
O=c1[nH]c(N/N=C/c2cc3c(cc2[N+](=O)[O-])OCO3)nc2ccccc12 | 38 | 2 | 12 | 6 | -5
Cc1c(OC(=O)CNC(=O)OC(C)(C)C)ccc2c3c(c(=O)oc12)CCC3 | 64* | 83* | 37 | · | -6
CCN1CC=C2C(C#N)=C(N)C(C#N)(C#N)C(c3cc(Cl)ccc3Cl)C2C1 (centres undefined) | 10 | 65* | 73* | 56* | -5
CCN(CC)CCCNc1cc(C)c(C#N)c2nc3ccccc3n12 | · | · | · | · | -12
SMILES | Hck Nef HTS | Runt-SMMHC FRET | Runt-CBFb FRET | RanGTP-Impb inh | CaV13 ICDI inh
CCCCn1c(N)c(NCC)c(=O)[nH]c1=O | 0 | 70* | 24 | · | -5
O=C(O)[C@@H]1CCCN1S(=O)(=O)c1cccc(S(=O)(=O)N2CCC[C@H]2C(=O)O)c1 | · | · | · | ? | 68*
CCc1ccc2oc(=O)cc(CN3CCN(Cc4ccccc4)CC3)c2c1 | · | · | · | 3 | -2
CC(=O)c1sc2nc(C)cc(C)c2c1N | 20 | 78* | 28 | 9 | -3
CCOC(=O)CCc1c(C)c2ccc(O)cc2oc1=O | 90* | 91* | 40 | 1 | -6
CC(C)c1ccc(NC(=O)CN2C(=O)NC3(CCCC3)C2=O)cc1 | · | · | · | -2 | -3
Cc1ccc(C)c(N2CCN(C(=O)c3ccc4nc(-c5ccco5)c(-c5ccco5)nc4c3)CC2)c1 | 7 | -2 | -3 | 52* | -4
Oc1oc(-c2ccccc2)nc1C=Nc1cccc2ccccc12 | 0 | 9 | 1 | 27* | -8
CCN(CC)c1ccc(/C=N/NC(=O)c2cccc(S(=O)(=O)Nc3ccccc3OC)c2)c(O)c1 | -10 | 81* | -32 | 8 | -4
Cc1ccc(-c2ccc(C3C(C#N)=C(N)Oc4n[nH]c(C)c43)o2)cc1 (centres undefined) | 1 | -30 | 3 | 39* | -6
Cc1ccc(N2CC(C(=O)N3CCCCC3)CC2=O)cc1C (centres undefined) | · | · | · | 1 | -6
CCc1nnc(NC(=O)CCC(=O)N2CCN(Cc3ccc(F)cc3)CC2)s1 | · | · | · | 1 | -4
COC(=O)C1=CNC=C(C(=O)OC)C1c1ccccc1Cl | 66* | 146* | 72* | · | -4
O=C(COC(=O)c1ccc(NS(=O)(=O)c2cccs2)cc1)NCc1ccco1 | 57* | -7 | 7 | 6 | ·
CSCCC(NC(C)=O)C(=O)Oc1ccc2c3c(c(=O)oc2c1)CCCC3 (centres undefined) | 31 | 82* | 38 | · | -4
O=C(c1cccn2c(=O)c3cc4ccccc4cc3nc12)N1CCN(c2ccccc2)CC1 | 0 | -11 | 3 | -7 | ·
Cc1ccc(S(=O)(=O)NC(=O)COc2ccccc2C(N)=O)cc1 | 0 | -4 | 2 | 28* | -9
CCOc1cc(Br)c(Br)c(C=Nc2ccc(NC(C)=O)cc2)c1O | 63* | -20 | -5 | -7 | -4
c1coc(CNc2c3c(nc4ccccc24)CCC3)c1 | 7 | 44 | 12 | 79* | -6
COc1ccc(CCC(=O)N2CCCC(Nc3ccccc3)C2)cc1OC (centres undefined) | · | · | · | 2 | -9
CC1CC1C(=O)OCC(=O)Nc1cccc([N+](=O)[O-])c1 (centres undefined) | 21 | 2 | 1 | 1 | 3
Cc1ccc(CNC(=O)c2ccc3c(=O)n(CC4CCCO4)c(=S)[nH]c3c2)cc1 (centres undefined) | 20 | -4 | 2 | -2 | -8
CCCCNC(=O)CCC(=O)Nc1ccc2nc(N3CCCCC3)cc(C)c2c1 | 69* | 4 | 0 | 4 | 0
Cc1[nH]c2ccccc2c1CCCO | -18 | 84 | 9 | 18* | -5
